Results from PubChem BioAssay AID623875 (Vanderbilt Specialized Chemistry Center, 2012).
Where “and” joins values, the source holds several entries; their conditions need not be identical. Equal values may be shown once.

Target: Metabotropic glutamate receptor 4 (Rattus norvegicus) (UniProt P31423)
Test: mGlu4 PAM potency and efficacy – thallium flux, HEK/GIRK cells, rat, SAR follow-up (AID 623875)
Settings: HEK/GIRK rat mGlu4, thallium flux fluorescence
How it was run: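 Test system: rat mGlu4 in HEK/GIRK/M4 cells. Detection: thallium flux through GIRK channels, FluoZin-2 AM fluorescence. Times: dye loading 1 h at room temperature, compound preincubation ~2.5 min before agonist. Compound dosing: 10-point concentration-response series, threefold dilution steps. Probe or stimulus: glutamate agonist added in thallium-containing buffer.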

Chain of Metabotropic glutamate receptor 4 (Rattus norvegicus) (P31423 whole entry, looked up): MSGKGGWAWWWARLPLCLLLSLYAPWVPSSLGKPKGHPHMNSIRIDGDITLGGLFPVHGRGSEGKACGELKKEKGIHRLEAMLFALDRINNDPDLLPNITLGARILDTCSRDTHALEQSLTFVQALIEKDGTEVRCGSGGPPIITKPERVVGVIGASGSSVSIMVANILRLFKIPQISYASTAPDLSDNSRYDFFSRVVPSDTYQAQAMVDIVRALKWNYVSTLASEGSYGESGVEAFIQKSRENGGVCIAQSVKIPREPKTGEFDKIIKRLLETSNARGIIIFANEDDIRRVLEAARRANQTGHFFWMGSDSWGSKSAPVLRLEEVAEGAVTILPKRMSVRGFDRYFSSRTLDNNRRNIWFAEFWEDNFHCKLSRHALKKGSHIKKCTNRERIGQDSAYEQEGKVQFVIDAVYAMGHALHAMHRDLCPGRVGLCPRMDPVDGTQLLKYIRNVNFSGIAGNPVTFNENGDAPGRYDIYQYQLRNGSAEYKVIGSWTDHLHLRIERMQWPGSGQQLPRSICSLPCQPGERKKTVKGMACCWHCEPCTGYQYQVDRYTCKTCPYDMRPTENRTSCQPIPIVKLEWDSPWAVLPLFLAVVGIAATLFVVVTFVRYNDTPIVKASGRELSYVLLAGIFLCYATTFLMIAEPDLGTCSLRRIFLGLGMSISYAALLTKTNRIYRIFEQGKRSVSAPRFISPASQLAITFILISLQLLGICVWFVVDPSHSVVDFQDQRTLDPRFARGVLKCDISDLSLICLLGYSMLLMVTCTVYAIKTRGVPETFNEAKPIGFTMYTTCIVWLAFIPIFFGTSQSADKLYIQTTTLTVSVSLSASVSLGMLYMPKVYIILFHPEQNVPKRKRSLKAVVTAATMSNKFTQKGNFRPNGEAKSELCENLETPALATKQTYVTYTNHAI

Point of comparison: O=C(Nc1ccc2cn[nH]c2c1)c1ccccn1, EC50 980 nM. Against it:
- Clc1cccc(Nc2ncnc3cccnc23)c1 — 2.6-fold higher, 2580 nM
- O=C(Nc1cccc(Cl)c1)c1ccccn1 — 3-fold lower, 330 nM
- CC(C)N(C(=O)c1ccccn1)c1cccc(Cl)c1 — 11-fold higher, 10300 nM
- COc1cc(Nc2noc3cccnc23)ccc1Cl — within 1.5-fold, 1190 nM
- Fc1cccc(Nc2noc3cccnc23)c1 — 1.8-fold lower, 530 nM
- COc1cc2nc(-c3ccccn3)[nH]c2cc1Cl — 6.5-fold higher, 6330 nM
- O=C(Nc1ccc2c(c1)C(=O)NC2=O)c1ccccn1 — 2.2-fold higher, 2120 nM
- Clc1ccc2nc(-c3ccccn3)[nH]c2c1 — within 1.5-fold, 1020 nM

With FC(F)Oc1cccc(Nc2noc3cccnc23)c1 the EC50 was 110 nM and 130 nM.
In the case of Clc1cccc(Nc2noc3cccnc23)c1, the EC50 is reported as 70 nM and 80 nM.
